The species entered for one series is Homo sapiens. As to the kind of experiment: Selectivity index, ratio of IC50 for human recombinant MAO-B to IC50 for human recombinant MAO-A. In outline: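 Selectivity index for MAO A = IC50(MAO B)/IC50(MAO A), with both human isoforms assayed against kynuramine substrate.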
Series [1] can be described thus: Aqueous solubility of the compound in saline solution. In kind it is physicochemical.
The target of series [2] is T1, Amine oxidase [flavin-containing] B (Homo sapiens, UniProt P27338).
T1 sequence (P27338 whole entry): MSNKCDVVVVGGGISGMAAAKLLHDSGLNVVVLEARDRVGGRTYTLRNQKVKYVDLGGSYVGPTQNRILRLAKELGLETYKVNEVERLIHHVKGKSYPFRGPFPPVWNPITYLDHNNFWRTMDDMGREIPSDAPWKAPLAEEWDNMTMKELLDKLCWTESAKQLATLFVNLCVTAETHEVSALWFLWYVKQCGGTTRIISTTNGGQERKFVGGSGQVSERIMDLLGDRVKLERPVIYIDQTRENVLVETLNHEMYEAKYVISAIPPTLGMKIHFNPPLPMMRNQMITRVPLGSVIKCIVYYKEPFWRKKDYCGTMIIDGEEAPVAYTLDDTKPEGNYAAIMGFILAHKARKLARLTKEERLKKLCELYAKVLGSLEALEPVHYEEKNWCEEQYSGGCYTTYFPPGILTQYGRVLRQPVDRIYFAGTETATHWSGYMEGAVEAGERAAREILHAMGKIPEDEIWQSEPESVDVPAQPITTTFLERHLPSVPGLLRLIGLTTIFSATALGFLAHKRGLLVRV
As to the kind of experiment: Inhibition of human recombinant MAO-B assessed as kynuramine oxidation to 4-hydroxyquinoline after 40 mins by LC-MS/MS analysis. The essentials: (§1)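 Human MAO A and MAO B inhibition using kynuramine as a mixed substrate for both isoforms. IC50 is given as the mean ± SE of duplicate determinations.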

Series [3] concerns the target T2, Amine oxidase [flavin-containing] A (Homo sapiens, UniProt P21397).
T2 sequence (P21397 whole entry): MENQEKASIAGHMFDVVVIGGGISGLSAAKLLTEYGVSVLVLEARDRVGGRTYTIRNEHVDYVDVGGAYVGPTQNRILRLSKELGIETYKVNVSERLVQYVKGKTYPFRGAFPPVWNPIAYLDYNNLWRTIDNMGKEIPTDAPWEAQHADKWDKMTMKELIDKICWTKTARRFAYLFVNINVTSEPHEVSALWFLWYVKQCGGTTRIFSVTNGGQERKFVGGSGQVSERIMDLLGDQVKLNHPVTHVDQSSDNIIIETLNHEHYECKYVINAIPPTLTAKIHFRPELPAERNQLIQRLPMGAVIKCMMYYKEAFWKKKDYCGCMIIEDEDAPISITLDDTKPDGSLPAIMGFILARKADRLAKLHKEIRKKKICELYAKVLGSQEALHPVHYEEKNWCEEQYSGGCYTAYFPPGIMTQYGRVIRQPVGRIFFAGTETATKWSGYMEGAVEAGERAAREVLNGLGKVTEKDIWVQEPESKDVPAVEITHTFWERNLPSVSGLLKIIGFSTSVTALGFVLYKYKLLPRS
As to the kind of experiment: Inhibition of human recombinant MAO-A assessed as kynuramine oxidation to 4-hydroxyquinoline after 40 mins by LC-MS/MS analysis. The essentials:
as §1

For series [4], the system named is Rattus norvegicus. In words: In vivo inhibition of MAO-A in Sprague-Dawley rat assessed as 5-hydroxyindoleacetic acid in brain striatum at 100 umol/kg, sc after 1 hr by HPLC/EC analysis relative to control. It is filed as functional. More on the design: scale not given: the % may be the effect or the level left. In outline:
(§2)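 Freely moving rats dosed subcutaneously and sacrificed 1 h later. Striatal DOPAC, 3-MT and 5-HIAA were measured post mortem and expressed as % of saline control (n = 4). Significance was by Student's t-test, P < 0.05.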

Series [5] deals with Rattus norvegicus. As to the kind of experiment: In vivo inhibition of MAO-A in Sprague-Dawley rat assessed as 3-methoxytyramine level in brain striatum at 100 umol/kg, sc after 1 hr by HPLC/EC analysis relative to control. In kind it is functional. More on the design: scale not given: the % may be the effect or the level left. The essentials:
as §2

Series [6] concerns Rattus norvegicus. As to the kind of experiment: In vivo inhibition of MAO-A in Sprague-Dawley rat assessed as 3,4-dihydroxyphenylacetic acid level in brain striatum at 100 umol/kg, sc after 1 hr by HPLC/EC analysis relative to control. It is filed as functional. Set-up: scale not given: the % may be the effect or the level left. In outline: as §2
A further series has as its target D(2) dopamine receptor (Homo sapiens, UniProt P14416). As to the kind of experiment: Antagonist activity at dopamine D2 receptor (unknown origin) expressed in HEK cells co-expressing Gqi5 assessed as inhibition of dopamine-induced effect by FLIPR assay. It is filed as cell-based, HEK293.
The nature of series [7]: Metabolic stability in rat liver microsomes assessed as compound remaining at 5 uM after 60 mins by LC-MS/MS analysis. To be noted: read-out: Stability. It is filed as ADME. The essentials:
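Incubation with rat liver microsomes, read as % of compound remaining after 60 min.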
Background: Liver microsomes are a subcellular fraction often used to study metabolism.

The results in this text go back to ChEMBL document CHEMBL3112537, “A novel series of 6-substituted 3-(pyrrolidin-1-ylmethyl)chromen-2-ones as selective monoamine oxidase (MAO) A inhibitors” (Eur J Med Chem, 2014).

Sequence of D(2) dopamine receptor (P14416 whole entry): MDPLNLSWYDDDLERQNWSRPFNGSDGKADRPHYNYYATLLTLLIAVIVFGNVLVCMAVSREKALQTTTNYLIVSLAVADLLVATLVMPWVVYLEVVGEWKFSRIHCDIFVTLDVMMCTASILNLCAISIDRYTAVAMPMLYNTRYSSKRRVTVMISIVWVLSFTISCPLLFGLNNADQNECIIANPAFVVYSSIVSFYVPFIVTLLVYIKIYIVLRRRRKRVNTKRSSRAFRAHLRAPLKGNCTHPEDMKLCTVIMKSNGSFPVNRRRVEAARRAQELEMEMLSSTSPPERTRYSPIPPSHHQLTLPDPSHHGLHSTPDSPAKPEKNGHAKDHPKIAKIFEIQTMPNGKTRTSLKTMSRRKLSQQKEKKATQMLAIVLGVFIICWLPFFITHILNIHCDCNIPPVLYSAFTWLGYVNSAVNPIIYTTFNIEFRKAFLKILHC

On to `O=c1oc2ccccc2cc1CN1CCCC1` [listing 1 of 2 here], for which, in the series listed under Homo sapiens, the Ratio IC50 was more than 15.8.
Take `Cl.O=c1oc2ccccc2cc1CN1CCCC1`: in [1], the solubility (usually how much of the substance goes into solution per volume) is more than 5000 µg/mL.
On to `CCCCOc1ccc2oc(=O)c(CNCC)cc2c1`, for which the IC50 (as a rule, the concentration that inhibits the measured activity by half) in series [2] is 7.34 µM; in series [3], 1.95 µM. Besides, the Ratio IC50 in the series listed under Homo sapiens amounted to 3.7.
On to `O=c1oc2ccc([N+](=O)[O-])cc2cc1CN1CCCC1`, for which the values for the Activity in the series with Rattus norvegicus [4], with Rattus norvegicus [5] and in the series on Rattus norvegicus [6] were 118%, 75% and 105%, respectively. Further, the half-inhibitory concentration (IC50) on D(2) dopamine receptor was more than 30 µM; in series [2], more than 100 µM; in series [3] it was more than 100 µM.
As for `CCCNCc1cc2ccccc2oc1=O` [listing 1 of 2 here], the remaining at 1 h, 5 µM in series [7] stood at 0%. The Activity in the series on Rattus norvegicus [4] amounted to 116%; in the series with Rattus norvegicus [5], 89%; in the series on Rattus norvegicus [6], 70%. The IC50 is more than 30 µM on D(2) dopamine receptor, 62.3 µM in [2] and 17.1 µM in series [3].
In [1], `Cl.Nc1ccc2oc(=O)c(CN3CCCC3)cc2c1` displayed a solubility of more than 5000 µg/mL.
For `N[C@@H]1C[C@H]1c1ccccc1.N[C@H]1C[C@@H]1c1ccccc1`, in the series filed under Homo sapiens, the Ratio IC50 stood at 1.
Turning to `O=c1oc2ccc(O)cc2cc1CN1CCCC1`, the Ratio IC50 in the series filed under Homo sapiens was more than 68.
Regarding `Cl.O=c1oc2ccc(C(F)(F)F)cc2cc1CN1CCCC1`, the solubility in [1] was more than 5000 µg/mL.
The same measure, in the same setting: in the case of `CCCNCc1cc2ccccc2oc1=O.Cl` it was more than 5000 µg/mL.
Still for that read-out and setting: the result for `Br.O=c1oc2ccc(O)cc2cc1CN1CCCC1` reads more than 5000 µg/mL.
Consider `O=c1oc2ccccc2cc1CN1CCCC1` [listing 2 of 2 here], for which the remaining at 1 h, 5 µM in series [7] was less than 5%. Besides, the Activity with Rattus norvegicus [4] is 106%; in the series on Rattus norvegicus [5], 164%; in the series with Rattus norvegicus [6], 58%. Also, the results for the 50% inhibitory concentration (IC50) in series [2] and in series [3] were more than 100 µM and 6.32 µM, respectively.
As for `O=c1oc2ccc(C(F)(F)F)cc2cc1CN1CCCC1`, the values for the Activity in the series with Rattus norvegicus [4], with Rattus norvegicus [5] and with Rattus norvegicus [6] were 104%, 88% and 77%, respectively. Also, the IC50 is more than 30 µM on D(2) dopamine receptor, more than 100 µM in [2] and 8.46 µM in series [3].
Turning to `O=c1oc2ccc(OC(F)(F)F)cc2cc1CN1CCCC1`, the remaining at 1 h, 5 µM in series [7] is 3%. The half-inhibitory concentration (IC50) at D(2) dopamine receptor is more than 26 µM; in [2], more than 100 µM; in series [3] it was 4.24 µM. Moreover, the Ratio IC50 in the series listed under Homo sapiens was more than 23.5.
For the compound `COc1ccc2oc(=O)c(CN3CCCC3)cc2c1` [listing 1 of 2 here], the Ratio IC50 in the series listed under Homo sapiens was more than 22.3.
With `COc1ccc2oc(=O)c(CN3CCCC3)cc2c1` [listing 2 of 2 here], the Activity with Rattus norvegicus [4] amounted to 90%; in the series with Rattus norvegicus [5], 129%; in the series on Rattus norvegicus [6], 65%. Further, the half-inhibitory concentration (IC50) on D(2) dopamine receptor was more than 30 µM; in series [2] it was more than 100 µM; in series [3], 4.48 µM.
In the case of `O=c1oc2ccc(OCc3ccccc3)cc2cc1CN1CCCC1`, the half-maximal inhibitory concentration (IC50) in series [2] and in series [3] was more than 100 µM in each case.
Compound `COc1ccc2oc(=O)c(CN3CCCC3)cc2c1.Cl` gave a solubility in series [1] of more than 5000 µg/mL.
Still for that read-out and setting: the result for `Cl.O=c1oc2ccc([N+](=O)[O-])cc2cc1CN1CCCC1` reads more than 5000 µg/mL.
Turning to `CCCOc1ccc2oc(=O)c(CN3CCCC3)cc2c1`, the half-inhibitory concentration (IC50) in series [2] was 22.3 µM; in series [3] it was 2.16 µM. In the series listed under Homo sapiens, the Ratio IC50 came to 10.3.
As to `CCCNCc1cc2ccccc2oc1=O` [listing 2 of 2 here], the Ratio IC50 in the series filed under Homo sapiens worked out at 3.6.
